Type in all cases: biochemical
The target of assay [1] is murine macrophage iNOS (Mus musculus, UniProt P29477). The experiment in a line: Nitric oxide hemoglobin capture assay, iNOS. To be noted: for selectivity n/i: ratio of Ki (iNOS) to Ki (nNOS).
Assay [2] has as its target rat nNOS (Rattus norvegicus, UniProt P29476). Nature of the assay: Nitric oxide hemoglobin capture assay, nNOS. The gist of the method:
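Recombinant rat nNOS was expressed in E. coli. Assays ran at room temperature in 100 mM Hepes pH 7.4 with 10 µM L-arginine, 1.6 mM CaCl2, 11.6 µg/mL calmodulin, 100 µM DTT, 100 µM NADPH, 6.5 µM H4B and 3.0 µM oxyhemoglobin. Enzyme addition started the reaction, and initial rates came from NO-hemoglobin formation at 401 nm over 60 sec. Ki = IC50/(1+[S]/Km), Km 1.3 µM.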

For assay [3], the target named is bovine eNOS (Bos taurus, UniProt P29473). Nature of the assay: Nitric oxide hemoglobin capture assay, eNOS. The note with it: for selectivity n/e: ratio of Ki (eNOS) to Ki (nNOS).

As a reminder, the Ki is a dissociation constant, usually derived from enzyme kinetics or from competition with a known ligand. Low values mean a stronger hold on the target, high ones a looser hold on the target.

Chain of rat nNOS (P29476 whole entry): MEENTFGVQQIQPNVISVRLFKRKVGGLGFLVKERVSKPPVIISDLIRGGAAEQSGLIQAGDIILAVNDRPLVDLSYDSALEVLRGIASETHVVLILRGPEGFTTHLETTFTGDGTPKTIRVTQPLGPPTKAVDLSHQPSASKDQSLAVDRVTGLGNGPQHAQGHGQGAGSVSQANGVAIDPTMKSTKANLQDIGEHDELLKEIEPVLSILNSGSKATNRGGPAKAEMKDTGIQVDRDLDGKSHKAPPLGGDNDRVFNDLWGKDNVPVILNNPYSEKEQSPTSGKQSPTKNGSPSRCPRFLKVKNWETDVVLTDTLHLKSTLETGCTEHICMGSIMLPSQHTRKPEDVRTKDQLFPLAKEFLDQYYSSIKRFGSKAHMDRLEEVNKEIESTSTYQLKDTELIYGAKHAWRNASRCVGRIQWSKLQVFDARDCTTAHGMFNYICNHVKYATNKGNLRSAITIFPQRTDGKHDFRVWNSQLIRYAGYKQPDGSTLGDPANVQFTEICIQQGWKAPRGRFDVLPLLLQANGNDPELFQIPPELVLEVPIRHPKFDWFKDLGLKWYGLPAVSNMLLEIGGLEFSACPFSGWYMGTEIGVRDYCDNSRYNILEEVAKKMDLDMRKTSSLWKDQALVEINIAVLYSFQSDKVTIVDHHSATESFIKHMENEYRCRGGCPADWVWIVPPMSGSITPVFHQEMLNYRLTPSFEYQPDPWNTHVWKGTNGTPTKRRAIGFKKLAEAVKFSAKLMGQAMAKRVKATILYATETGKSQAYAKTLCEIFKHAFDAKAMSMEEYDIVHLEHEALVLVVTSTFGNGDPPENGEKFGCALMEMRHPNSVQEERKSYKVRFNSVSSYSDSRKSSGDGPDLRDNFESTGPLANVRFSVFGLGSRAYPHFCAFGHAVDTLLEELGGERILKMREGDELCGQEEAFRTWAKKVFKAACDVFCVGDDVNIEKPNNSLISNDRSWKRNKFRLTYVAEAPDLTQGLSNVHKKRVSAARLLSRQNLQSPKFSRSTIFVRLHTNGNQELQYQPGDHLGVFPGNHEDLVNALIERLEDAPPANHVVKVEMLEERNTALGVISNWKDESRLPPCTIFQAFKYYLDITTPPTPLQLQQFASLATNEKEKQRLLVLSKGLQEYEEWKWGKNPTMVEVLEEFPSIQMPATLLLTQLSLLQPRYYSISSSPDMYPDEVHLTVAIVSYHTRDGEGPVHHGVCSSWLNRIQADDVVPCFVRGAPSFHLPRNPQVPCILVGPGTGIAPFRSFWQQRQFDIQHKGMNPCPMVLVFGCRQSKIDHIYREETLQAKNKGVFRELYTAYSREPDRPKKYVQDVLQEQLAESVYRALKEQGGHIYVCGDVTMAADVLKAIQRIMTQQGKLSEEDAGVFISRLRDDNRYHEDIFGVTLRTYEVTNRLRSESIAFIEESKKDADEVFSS
Chain of murine macrophage iNOS (P29477 whole entry): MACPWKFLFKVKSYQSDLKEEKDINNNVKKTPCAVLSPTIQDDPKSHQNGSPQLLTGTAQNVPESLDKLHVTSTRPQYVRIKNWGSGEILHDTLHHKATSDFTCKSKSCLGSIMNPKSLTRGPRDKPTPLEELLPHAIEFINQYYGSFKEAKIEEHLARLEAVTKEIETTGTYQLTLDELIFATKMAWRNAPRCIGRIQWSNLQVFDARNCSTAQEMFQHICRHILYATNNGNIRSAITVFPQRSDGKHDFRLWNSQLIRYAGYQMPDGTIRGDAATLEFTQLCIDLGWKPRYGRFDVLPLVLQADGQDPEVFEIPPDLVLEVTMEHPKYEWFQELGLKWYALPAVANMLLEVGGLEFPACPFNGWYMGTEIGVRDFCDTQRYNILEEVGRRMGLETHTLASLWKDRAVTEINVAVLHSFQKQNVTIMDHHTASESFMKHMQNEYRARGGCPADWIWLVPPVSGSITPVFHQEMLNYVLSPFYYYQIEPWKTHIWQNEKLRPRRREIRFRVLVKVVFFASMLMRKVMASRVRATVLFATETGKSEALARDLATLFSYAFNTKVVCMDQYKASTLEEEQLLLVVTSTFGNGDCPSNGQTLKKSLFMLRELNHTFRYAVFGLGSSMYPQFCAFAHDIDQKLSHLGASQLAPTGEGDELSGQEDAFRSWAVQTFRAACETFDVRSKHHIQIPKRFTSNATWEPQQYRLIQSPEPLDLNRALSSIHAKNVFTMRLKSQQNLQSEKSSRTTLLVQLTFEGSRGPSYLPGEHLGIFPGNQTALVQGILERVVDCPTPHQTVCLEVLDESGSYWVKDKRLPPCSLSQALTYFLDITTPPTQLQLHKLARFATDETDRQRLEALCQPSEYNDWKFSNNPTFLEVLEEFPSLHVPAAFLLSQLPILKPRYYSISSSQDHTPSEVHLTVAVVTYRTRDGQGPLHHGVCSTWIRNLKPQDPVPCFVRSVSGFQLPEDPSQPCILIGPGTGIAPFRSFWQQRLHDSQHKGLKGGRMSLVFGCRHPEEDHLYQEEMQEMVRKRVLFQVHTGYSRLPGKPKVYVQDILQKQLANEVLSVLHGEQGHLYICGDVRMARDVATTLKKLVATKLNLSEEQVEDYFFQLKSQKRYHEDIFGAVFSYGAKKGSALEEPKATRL

As to `Cc1cccc(C2CC2NCCO[C@H]2CNC[C@H]2Cc2cc(C)cc(N)n2)c1` (mixture of isomers) [(±) 2c, 4-Methyl-6-(((3R,4R)-4-(2-((1S,2R/1R,2S)-2-m-tolylcyclopropylamino)ethoxy)pyrrolidin-3-yl)methyl)pyridin-2-amine], the Ki came to 10 µM in assay [1] and 0.14 µM in assay [2].

For the compound `Cc1cc(N)nc(C[C@@H]2CNC[C@@H]2OCCNC2CC2c2cccc(Cl)c2)c1` (mixture of isomers) [(±) 2d, 6-(((3R,4R)-4-(2-((1S,2R/1R,2S)-2-(3-Clorophenyl)cyclopropylamino)ethoxy)pyrrolidin-3-yl)methyl)-4-methylpyridin-2-amine], the Ki in assay [1] came to 0.86 µM; in assay [2], 0.071 µM; in assay [3], 26 µM. Also, in assay [1], the selectivity n/i amounted to 12. Besides, in assay [3], the selectivity n/e was determined as 370.

Turning to `Cc1cc(N)nc(C[C@@H]2CNC[C@@H]2OCCNC(C)Cc2cccc(F)c2)c1.Cl` (mixture of isomers) [(±) 2e, 6-(((3R,4R)-4-(2-(((R/S)-1-(3-fluorophenyl)propan-2-yl)amino)ethoxy)pyrrolidin-3-yl)methyl)-4-methylpyridin-2-amine], in assay [1], the Ki came to 10.2 µM and the selectivity n/i stood at 220. Affinity in assay [2] was put at a Ki of 0.046 µM. In assay [3], the affinity corresponds to a Ki of 68 µM and the selectivity n/e is reported as 1500.

Turning to `Cc1cc(N)nc(C[C@@H]2CNC[C@@H]2OCCN[C@H]2C[C@@H]2c2cccc(F)c2)c1` [Compound 2b, 6-(((3R,4R)-4-(2-((1S,2R)-2-(3-Fluorophenyl)cyclopropylamino)ethoxy)pyrrolidin-3-yl)methyl)-4-methylpyridin-2-amine], the Ki in assay [1] was 12 µM; in assay [2], 0.175 µM.

The values are drawn from article PMC3574199 (Bioorganic & medicinal chemistry, 2012).
